Screens (PubChem BioAssay)
Hits are enriched below; roughly 3.3% of the tested compounds scored in any of these assays.
SENP8 block-1 – SENP8 (human) protease inhibition. Q96LD8. recombinant SENP8, Nedd8 substrate fluorescence. inhibition, % at 20 µM. 0.64% of 360,000 active. AID 602440; in the data active = inhibition mostly above about 40%, no sharp cut-off; inactive = mostly below about 27%
SENP1 FRET inh – SENP1 (human) catalytic domain inhibition; recombinant SENP1 catalytic domain, CyPet-SUMO1-YPet FRET cleavage; inhibition, % at 10 µM; 0.21% of 360,000 active; AID 624204;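 active = inhibition at least 30% at 10 µM, raw YFP signal under a set limit, fluorescence ratio 0.5 to 1.5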;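 note: 0% = enzyme with DMSO and 100% = no enzyme wells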
Target sequence (Q9P0U3 419-644 limits assumed): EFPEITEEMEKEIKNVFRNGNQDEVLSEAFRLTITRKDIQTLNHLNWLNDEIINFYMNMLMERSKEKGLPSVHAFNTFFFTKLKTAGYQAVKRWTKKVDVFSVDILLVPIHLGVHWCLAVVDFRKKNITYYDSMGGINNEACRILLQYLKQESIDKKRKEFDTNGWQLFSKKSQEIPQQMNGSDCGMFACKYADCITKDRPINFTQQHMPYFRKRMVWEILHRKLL
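Controls: no-enzyme wells low, DMSO-plus-enzyme wells high control. Test system: human recombinant His6-tagged SENP1 catalytic domain enzyme. Reagent: SFCypet-SUMO1-SFYpet FRET protein substrate, 25 nM final. Doses: one dose per compound, 10 µM, 0.5% DMSO. Detection: FRET, CFP and YFP emission. Timing: 50 min reaction at room temperature.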
SENP8 block-2 – blocks the human protease SENP8. Q96LD8. purified SENP8, Z-RLRGG-aminoluciferin cleavage, luminescence. inhibition, % at 10 µM. 1.2% of 330,000 active; in the data active = inhibition above about 50%
SENP6 block – SENP6 protease inhibition. Q9GZR1. Recombinant SENP6 catalytic domain, aminoluciferin luminescence. inhibition, % at 10 µM. 1.8% of 330,000 active. AID 2599;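 active = inhibition above about 50% at the single tested dose, limit read from the data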;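 note: plate controls were DMSO wells with enzyme for no effect and DMSO wells lacking enzyme for full effect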
NRP1-CendR mod – modulators of CendR peptide binding to human neuropilin-1. O14786. FAM-RPARPAR peptide binding to NRP-1, fluorescence polarization. inhibition, % at 25 µM. 0.85% of 360,000 active;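 active = inhibition or corrected inhibition above about 18%, plus a signal ratio from 0.5 to 1.5, limit read from the data, passing the limit was not always enough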
SENP7 block – SENP7 protease inhibition; inhibition, % at 5 µM; 1.5% of 330,000 active; recombinant SENP7, Z-RLRGG-aminoluciferin luminescence, 40 min; Q9BQF6;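 active = inhibition above about 50% at the single test dose, limit read from the data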;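 note: plate controls were DMSO with enzyme for no effect and no enzyme buffer wells for full effect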
SENP8 conf – human SENP8 inhibition, confirmed; shares compounds with SENP7 block; Recombinant SENP8, Z-RLRGG-aminoluciferin luminescence, 60 min; 40% of 6,200 active; inhibition, % at 12.5 µM; AID 488912;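 active = mean inhibition across replicates above about 50%, limit read from the data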
SENP6 confirm – confirmation of human SENP6 protease inhibitors; inhibition, % at 12.5 µM; recombinant SENP6, Z-RLRGG-aminoluciferin luminescence; 58% of 6,200 active; AID 488915; shares compounds with SENP7 block
SENP7 confirm – human SENP7 inhibition, confirmed. 69% of 6,200 active. recombinant SENP7, Z-RLRGG-aminoluciferin luminescence, 40 min. shares compounds with SENP7 block. inhibition, % at 12.5 µM. AID 488917
Casp3 SENP sel – selectivity test for SENP inhibitors: human caspase-3 inhibition; 60% of 6,200 active; shares compounds with SENP7 block; inhibition, % at 12.5 µM; purified caspase-3, Z-DEVD-aminoluciferin luminescence, 60 min; AID 488918;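 active = mean inhibition above about 50%, limit read from the data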;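 note: plate controls were enzyme with DMSO for no effect and wells without caspase-3 for full effect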
Target sequence (P42574 28-227 limits assumed): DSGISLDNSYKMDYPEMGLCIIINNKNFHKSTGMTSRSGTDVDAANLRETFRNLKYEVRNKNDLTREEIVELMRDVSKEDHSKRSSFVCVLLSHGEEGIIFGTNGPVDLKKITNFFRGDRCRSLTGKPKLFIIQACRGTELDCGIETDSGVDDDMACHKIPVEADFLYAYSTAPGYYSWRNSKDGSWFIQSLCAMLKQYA
SENP luc ctr – luminescence interference (SENP counter-screen); inhibition, % at 12.5 µM; shares compounds with SENP7 block; 39% of 6,200 active; Pre-incubated SENP8/Z-RLRGG-aminoluciferin, luciferase luminescence interference;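 active = mean inhibition above about 50% when retested at one dose, limit read from the data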;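 note: plate controls were DMSO wells with completed reaction for no effect and substrate without enzyme for full effect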
An asterisk follows results filed as active; i = inactive; . = not tested or not shown.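 Rule for the calls, unless noted: active = mean inhibition above about 50% in the one-dose retest (limit read from the data); inactive = the rest.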

SMILES	SENP8 block-1	SENP1 FRET inh	SENP8 block-2	SENP6 block	NRP1-CendR mod	SENP7 block	SENP8 conf	SENP6 confirm	SENP7 confirm	Casp3 SENP sel	SENP luc ctr
O=c1c2ccccc2nc2n1CCc1c-2[nH]c2ccccc12	-378	-2	48	64*	-1	89*	33	29	28	25	19
COc1cccc(-c2cc3nc(NCc4ccccc4F)n(C)c(=O)c3s2)c1	-118	1	.	.	-10	.	.	.	.	.	.
COc1ccc(NC(=O)c2ccccc2F)cc1Cl	18	0	76*	81*	4	79*	83*	84*	92*	88*	21
COc1ccc2cc(-c3ccccc3)ncc2c1	-194	-3	92*	95*	14	98*	79*	95*	96*	86*	33
COc1ccc(/C=N/N2CCN(c3ccccc3OC)CC2)cc1OC	8	2	3	3	12	-10	.	.	.	.	.
Clc1ccccc1-c1ncc(-c2ccccc2)o1	-416	2	88*	91*	-1	92*	79*	92*	99*	79*	84*
CCNC(=S)NNC(=O)c1cc(-c2cccc(C)c2)nc2ccccc12	-65	3	81*	85*	15	72*	90*	90*	98*	96*	92*
O=C(NC(c1ccccc1)c1ccsc1)C1CCN(Cc2ccc(Oc3ccccc3)cc2)CC1 (configuration not stated)	11	0	.	.	-2	.	.	.	.	.	.
COc1ccc2c(c1)CCC/C2=N/OC(=O)c1ccccc1OC	5	2	-3	-2	0	10	.	.	.	.	.
Cc1nonc1C(=O)N/N=C/c1ccc([N+](=O)[O-])o1	39	1	-10	13	3	1	.	.	.	.	.
CCOC(=O)CSC1=NC(=O)/C(=C/c2ccc(OC)cc2)S1	12	-15	33	77*	-65	29	7	5	5	27	30
Cc1ccc(NC(=O)c2ccco2)cc1C	21	2	32	67*	13	65*	50*	48	80*	73*	52*
O=C(Nc1ccccc1)C(=O)c1c[nH]c2ccccc12	2	1	89*	93*	-6	97*	86*	90*	100*	85*	38
CCCCN(C)C(=O)c1cc2cc3ccc(OC)cc3nc2o1	-287	0	65*	80*	-4	76*	72*	71*	92*	85*	24
COc1ccc(-n2c(N)c(C(=O)NCC3CCCO3)c3nc4ccccc4nc32)c(OC)c1 (configuration not stated)	-290	-24	44	68*	-3	38	-9	5	7	1	-6
O=C(O)CC(C(=O)O)C(=Cc1ccccc1)c1ccccc1 (configuration not stated)	8	3	.	.	-6	.	.	.	.	.	.
COc1ccc(-c2ccc3oc(-c4ccsc4)cc(=O)c3c2)cn1	i	-1	22	0	2	70*	17	16	18	15	1
CCOCC(=O)Nc1nc2ccc(OCC)cc2s1	8	1	37	71*	6	63*	56*	51*	81*	79*	62*
COc1ccccc1-c1cc(C(=O)Nc2cccnc2)no1	-10	1	.	.	16	.	.	.	.	.	.
CN(Cc1ccccc1)C(=O)c1ccc(Cc2cn(C)c3ccccc23)nc1	11	-1	.	.	-2	.	.	.	.	.	.
O=C(O)c1ccc(COc2c(F)c(F)cc(F)c2F)cc1	9	1	41	80*	1	48	66*	67*	90*	90*	79*
CCc1ccc2[nH]c(C)c(CN3CCCCCC3)c(=O)c2c1	18	-6	-9	-5	2	-3	.	.	.	.	.
CCCc1ccc2c(C(F)(F)F)cc(C(F)(F)F)cc2n1	9	1	.	.	-1	.	.	.	.	.	.
Cc1ccc(C)c(N2CCN(C(=O)CCc3nc(-c4cccc(Cl)c4)no3)CC2)c1	-7	0	.	.	4	5	.	.	.	.	.
CC(C)(C)OC(=O)N1CCCC(C(=O)Nc2ccc(C(=O)NC3CC3)cc2)C1 (configuration not stated)	-1	1	.	.	9	.	.	.	.	.	.
SMILES	SENP8 block-1	SENP1 FRET inh	SENP8 block-2	SENP6 block	NRP1-CendR mod	SENP7 block	SENP8 conf	SENP6 confirm	SENP7 confirm	Casp3 SENP sel	SENP luc ctr
Fc1cccc(NC(=S)Nc2cccc3ccccc23)c1	-393	-7	28	57*	-4	29	-22	-16	-9	-11	-5
CN(C)c1ccc(N=Nc2nc3ccccc3n2C)cc1	50*	5	97*	100*	13	100*	95*	101*	103*	89*	36
O=C1c2ccccc2-c2nnc(-c3ccccc3)cc21	37	1	96*	99*	11	99*	6	38	44	29	10
CCCCOc1ccc(S(=O)(=O)NC(=O)C2(C)CCN2C(=O)CCc2ccccc2)cc1 (configuration not stated)	13	1	.	.	1	.	.	.	.	.	.
COCCOC(=O)CSc1ncccc1-c1nc2cc(C)c(C)cc2[nH]1	-439	-12	93*	21	2	95*	93*	96*	102*	96*	96*
CCc1ccc(NC2=CC(=O)C(=O)c3ccccc32)cc1	i	-2	70*	26	9	55*	9	23	12	4	5
COc1cc2sc3ccc(-c4ccc(N(C)C)nc4)cc3c(=O)c2cc1OC	.	.	74*	79*	.	56*	12	14	-4	14	-1
O=C(CSc1ccc(-c2ccncc2)nn1)N1CCCCC1	11	1	-5	-6	-4	6	.	.	.	.	.
Cc1ccc(-c2csc(NC(=O)/C=C/c3ccco3)c2C(=O)O)cc1	2	-26	89*	86*	-18	72*	68*	97*	101*	96*	67*
NS(=O)(=O)c1ccc2c(c1)C(=NO)c1cc(S(N)(=O)=O)ccc1-2	-122	1	-14	1	3	-1	.	.	.	.	.
CCOc1ccc(N/C=C/C(=O)c2ccccc2)c([N+](=O)[O-])c1	34	8	97*	98*	7	101*	94*	95*	80*	97*	13
COc1ccc(C(=O)Nc2cccc(C(=O)O)c2)cc1S(=O)(=O)N1CCCC1	3	0	36	51*	17	54*	38	36	73*	16	9
